# Assay results from ChEMBL document CHEMBL1157714, “Synthesis, anti-HIV and anti-oxidant activities of caffeoyl 5,6-anhydroquinic acid derivatives” (Bioorg Med Chem, 2010).
# What was measured:
# [1] = test system: Human immunodeficiency virus 1; experiment: Antiviral activity against HIV1 3B infected in human MT4 cells after 5 days; type: functional
# Method in brief: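 MT-4 cells were infected 1 h with HIV-1 (HTLV-IIIB) at TCID50 0.001/cell, resuspended at 1 × 10⁵ cells/ml in RPMI-1640, and cultured 5 days with graded compound concentrations. Infected and uninfected controls had no compound. On day 5, the concentration fully preventing the virus-induced cytopathic effect was read by optical microscopy.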
# MT4 = experiment: Cytotoxicity against human MT4 cells after 5 days; type: cell-based; conditions: mt4, 120 h
# Method in brief: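 Over a 5-day culture in RPMI-1640 with graded compound concentrations, MT-4 cell growth was checked by optical microscopy. The cytotoxic concentration (CC) was the concentration that reduced MT-4 viability.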
# [2] = Antioxidant activity assessed as SOD-like activity by WST1 assay; type: functional
# Method in brief: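 SOD Assay Kit-WST in 96-well plates. Compound in DMSO was mixed with WST working solution, and the reaction was started with xanthine oxidase. After 20 min at 37 °C, absorbance was read at 450 nm. Inhibition % was corrected with three blanks (DMSO, no enzyme, DMSO plus buffer). Four concentrations were tested, and IC50 was taken from the inhibition-concentration plot.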
# [3] = test system: Radical scavenging activity; experiment: Antioxidant activity assessed as DPPH radical scavenging activity; type: functional
# Method in brief: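 Each well held 10 µl compound in DMSO plus 190 µl of 0.1 mM DPPH in ethanol. After 20 min at rt, absorbance was read at 540 nm. Effective rate % was computed, each compound was tested at 4 concentrations, and EC50 was derived from a plot of effective rate % against concentration.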
Structure (SMILES),EC50 [3] [µg/mL],IC100 [1] [µg/mL],CC100 (MT4) [µg/mL],IC50 [2] [µg/mL]
O=C(/C=C/c1ccc(O)c(O)c1)O[C@@H]1C[C@@](O)(C(=O)O)C[C@@H](O)[C@@H]1O,17,,,1.5
CC(=O)Oc1ccc(/C=C/C(=O)O[C@@H]2C=C[C@@]3(C[C@H]2OC(=O)/C=C/c2ccc(OC(C)=O)c(OC(C)=O)c2)OC(C)(C)OC3=O)cc1OC(C)=O,> 50,,> 6.25,6.3
CC1(C)OC(=O)[C@@]2(C=C[C@@H](O)[C@H](OC(=O)/C=C/c3ccc(O)c(O)c3)C2)O1,20,50,> 100,1.5
CC1(C)OC(=O)[C@@]2(C=C[C@@H](OC(=O)/C=C/c3ccc(O)c(O)c3)[C@H](O)C2)O1,18,50,> 100,1.3
CC[C@@H]1OC(=O)[C@]2(C[C@@H](O)[C@H](O)[C@H](OC(=O)/C=C/c3ccc(O)c(O)c3)C2)O1,19,,> 12.5,1
CC1(C)OC(=O)[C@]2(C[C@@H](O)[C@H](O)[C@H](OC(=O)/C=C/c3ccc(O)c(O)c3)C2)O1,8,25,> 50,1.6
COC(=O)[C@@]1(O)C[C@@H](O)[C@H](O)[C@H](OC(=O)/C=C/c2ccc(O)c(O)c2)C1,20,,> 25,1.4
CC(=O)Oc1ccc(/C=C/C(=O)O[C@@H]2C[C@]3(C=C[C@H]2O)OC(C)(C)OC3=O)cc1OC(C)=O,> 50,50,> 100,1.8
CC1(C)OC(=O)[C@@]2(C=C[C@@H](O)[C@H](O)C2)O1,> 50,,> 100,> 100
O=C(/C=C/c1ccc(O)c(O)c1)O[C@@H]1C[C@](O)(C(=O)O)C=C[C@H]1O,16,,> 25,0.5
CCC1(CC)OC(=O)[C@]2(C[C@@H](O)[C@H](O)[C@H](OC(=O)/C=C/c3ccc(O)c(O)c3)C2)O1,29,,> 25,2
CCCCCC1(CCCCC)OC(=O)[C@]2(C[C@@H](O)[C@H](O)[C@H](OC(=O)/C=C/c3ccc(O)c(O)c3)C2)O1,28,,> 12.5,2.9
O=C(/C=C/c1ccc(O)c(O)c1)O[C@@H]1C=C[C@@](O)(C(=O)O)C[C@H]1O,15,,> 25,0.7
CC1(C)O[C@H]2[C@H](O)C[C@@]3(C[C@H]2O1)OC(C)(C)OC3=O [QUINIC ACID BISACETONIDE],> 50,,> 100,> 100

# More lines, main results first:
EC50 [3] [µg/mL],Structure (SMILES),IC100 [1] [µg/mL],CC100 (MT4) [µg/mL],IC50 [2] [µg/mL]
16,O=C(/C=C/c1ccc(O)c(O)c1)O[C@@H]1C[C@](O)(C(=O)O)C[C@@H](OC(=O)/C=C/c2ccc(O)c(O)c2)[C@H]1O,12.5,> 50,2.3
20,CC[C@H]1OC(=O)[C@]2(C[C@@H](O)[C@H](O)[C@H](OC(=O)/C=C/c3ccc(O)c(O)c3)C2)O1,,> 12.5,1.1
> 50,CC(=O)Oc1ccc(/C=C/C(=O)O[C@@H]2C=C[C@@]3(C[C@H]2O)OC(C)(C)OC3=O)cc1OC(C)=O,,,2.9
11,O=C(/C=C/c1ccc(O)c(O)c1)O[C@@H]1C=C[C@@](O)(C(=O)O)C[C@H]1OC(=O)/C=C/c1ccc(O)c(O)c1,6.25,> 25,1.9
20,CC1(C)OC(=O)[C@@]2(C=C[C@@H](OC(=O)/C=C/c3ccc(O)c(O)c3)[C@H](OC(=O)/C=C/c3ccc(O)c(O)c3)C2)O1,,> 25,2
22,CCCCC1(CCCC)OC(=O)[C@]2(C[C@@H](O)[C@H](O)[C@H](OC(=O)/C=C/c3ccc(O)c(O)c3)C2)O1,,> 25,2
30,CCCC1(CCC)OC(=O)[C@]2(C[C@@H](O)[C@H](O)[C@H](OC(=O)/C=C/c3ccc(O)c(O)c3)C2)O1,,> 25,2
> 50,CC1(C)O[C@H]2C=C[C@@]3(C[C@H]2O1)OC(C)(C)OC3=O,,> 100,90
